Data set [1] relates to Mus musculus. As to the kind of experiment: Antiallergic activity in ip dosed ddY mouse assessed as inhibition of passive cutaneous anaphylaxis administered 15 mins before egg albumin challenge. The data set is classed as functional. To be noted: read-out: ID50 (the source's name). In short, it runs like this:
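Passive cutaneous anaphylaxis: anti-egg-albumin antiserum injected into both ears 48 h before iv egg albumin plus Evans Blue. Intraperitoneal dosing 15 min before antigen; dye leakage per ear measured spectrophotometrically after 30 min. ID50 (mg/kg) given as dose giving 50% inhibition.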

Data set [2] relates to Mus musculus. As to the kind of experiment: Antiallergic activity in po dosed ddY mouse assessed as inhibition of passive cutaneous anaphylaxis administered 30 mins before egg albumin challenge. The class given is functional. The settings on record: read-out: ID50 (the source's name). In short, it runs like this:
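Passive cutaneous anaphylaxis in mice: ear sensitization with anti-egg-albumin antiserum 48 h before iv egg albumin with Evans Blue; oral dosing 30 min before antigen; ear dye leakage read spectrophotometrically 30 min after challenge.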

The target in data set [3] is T1, Aldo-keto reductase family 1 member D1 (Rattus norvegicus) (UniProt P31210).
T1 sequence (whole entry): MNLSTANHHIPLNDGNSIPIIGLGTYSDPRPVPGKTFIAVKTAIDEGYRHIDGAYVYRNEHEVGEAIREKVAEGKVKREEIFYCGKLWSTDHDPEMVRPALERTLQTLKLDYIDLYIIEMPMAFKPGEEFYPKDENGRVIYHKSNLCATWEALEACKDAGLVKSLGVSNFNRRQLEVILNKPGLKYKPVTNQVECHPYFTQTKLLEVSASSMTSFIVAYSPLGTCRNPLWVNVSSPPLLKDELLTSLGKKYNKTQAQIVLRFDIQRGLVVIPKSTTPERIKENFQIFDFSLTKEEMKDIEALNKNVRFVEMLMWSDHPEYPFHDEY
The data set can be described thus: Inhibition of rat liver 3-ketosteroid 5-beta-reductase.

Data set [4] concerns Mus musculus. As to the kind of experiment: Antiallergic activity in ddY mouse assessed as inhibition picryl chloride-induced contact dermatitis at 75 mg/kg, po administered 3 hrs after picryl chloride challenge measured after 24 hrs.
The subject of data set [5] is Mus musculus. The data set can be described thus: Antiallergic activity in ddY mouse assessed as inhibition sheep erythrocytes-induced arthus reaction at 300 mg/kg, po administered 30 mins before induction of arthus reaction. The class given is functional. The procedure, abridged: (§1)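 Male ddY mice (4-week-old, 16–18 g) sensitized by iv sheep erythrocytes 19 and 5 days before Arthus reaction, induced by sc sheep erythrocytes into right paw. Oral dosing 30 min before induction; edema scored as right minus left paw thickness, expressed as % inhibition of control.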

Data set [6] relates to Mus musculus. As to the kind of experiment: Acute toxicity in ddY mouse at 4 g/kg, po. The class given is organism-based. To be noted: in vivo, 4000 mg/kg. In short, it runs like this:
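Mice dosed orally at 4 g/kg; lethality recorded as the read-out for acute toxicity.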

For data set [7], the system named is Mus musculus. The data set can be described thus: Antiallergic activity in ddY mouse assessed as inhibition sheep erythrocytes-induced arthus reaction at 600 mg/kg, po administered 30 mins before induction of arthus reaction. The data set is classed as functional. The procedure, abridged: as §1
The test system of data set [8] is Mus musculus. The data set can be described thus: Antiallergic activity in ddY mouse assessed as inhibition picryl chloride-induced contact dermatitis at 150 mg/kg, po administered 3 hrs after picryl chloride challenge measured after 24 hrs.
For data set [9], the system named is Mus musculus. As to the kind of experiment: Antiallergic activity in ddY mouse assessed as inhibition picryl chloride-induced contact dermatitis at 300 mg/kg, po administered 3 hrs after picryl chloride challenge measured after 24 hrs.
For data set [10], the system named is Mus musculus. As to the kind of experiment: Antiallergic activity in ddY mouse assessed as inhibition picryl chloride-induced contact dermatitis at 30 mg/kg, po administered 3 hrs after picryl chloride challenge measured after 24 hrs.
Data set [11] relates to Mus musculus. The data set can be described thus: Antiallergic activity in ddY mouse assessed as inhibition sheep erythrocytes-induced arthus reaction at 30 mg/kg, po administered 30 mins before induction of arthus reaction. The data set is classed as functional. The procedure, abridged: as §1

Our source for the ED50, Activity and inhibition in vivo values is ChEMBL document CHEMBL1147338, “Production of an anti-allergic triterpene bryonolic acid, by plant cell cultures” (J Nat Prod, 1993).

Activity calls are given as the source filed them. The rule behind the calls is not given here.

Consider `CC1(C)[C@@H](O)CC[C@]2(C)C3=C(CC[C@@H]12)[C@@]1(C)CC[C@@]2(C)CC[C@@](C)(CO)C[C@H]2[C@]1(C)CC3`, for which, in data set [1], the ED50 was 315 mg/kg.
In the case of `CC1(C)[C@@H](OC(=O)CCC(=O)[O-])CC[C@]2(C)C3=C(CC[C@@H]12)[C@@]1(C)CC[C@@]2(C)CC[C@@](C)(COC(=O)CCC(=O)[O-])C[C@H]2[C@]1(C)CC3.[K+].[K+]`, the ED50 in data set [1] stood at 52.4 mg/kg.
Turning to `CC1(C)[C@@H](OC(=O)c2ccccc2C(=O)[O-])CC[C@]2(C)C3=C(CC[C@@H]12)[C@@]1(C)CC[C@@]2(C)CC[C@@](C)(C(=O)[O-])C[C@H]2[C@]1(C)CC3.[K+].[K+]`, the ED50 turned out to be 34.2 mg/kg in data set [1] and 172 mg/kg in data set [2].
For `CC1(C)[C@@H](OC(=O)c2ccccc2C(=O)[O-])CC[C@]2(C)C3=C(CC[C@@H]12)[C@@]1(C)CC[C@@]2(C)CC[C@@](C)(COC(=O)c4ccccc4C(=O)[O-])C[C@H]2[C@]1(C)CC3.[K+].[K+]`, in that order: 41.4 mg/kg and 92.5 mg/kg.
For the compound `CC1(C)[C@@H](O)CC[C@]2(C)C3=C(CC[C@@H]12)[C@@]1(C)CC[C@@]2(C)CC[C@@](C)(COC(=O)CCC(=O)[O-])C[C@H]2[C@]1(C)CC3.[K+]`, the ED50 in data set [1] was above 400 mg/kg.
For the compound `CC1(C)[C@@H](O)CC[C@]2(C)[C@H]3C(=O)C=C4[C@@H]5C[C@@](C)(C(=O)O)CC[C@]5(C)CC[C@@]4(C)[C@]3(C)CC[C@@H]12`, the result in data set [3] was Active.
With `CC1(C)[C@@H](OC(=O)CCC(=O)[O-])CC[C@]2(C)C3=C(CC[C@@H]12)[C@@]1(C)CC[C@@]2(C)CC[C@@](C)(C(=O)[O-])C[C@H]2[C@]1(C)CC3.[K+].[K+]`, the inhibition in vivo at 75 mg/kg in data set [4] worked out at 34%. Also, the inhibition in vivo at 300 mg/kg in data set [5] stood at 35.3%; in [9] it was 53%. In addition, the Activity entry in data set [6] was “Non-toxic”. For the same compound, the ED50 in data set [1] is 55.3 mg/kg; in data set [2], 63.7 mg/kg. Besides, in data set [7], the inhibition in vivo at 600 mg/kg amounted to 62.4%. In [8], the inhibition in vivo at 150 mg/kg was determined as 40.7%.
For the compound `C[C@]12C=CC(=O)C=C1CC[C@@H]1[C@@H]2[C@@H](O)C[C@@]2(C)[C@H]1CC[C@]2(O)C(=O)COC(=O)CCC(=O)O` [PREDNISOLONE HEMISUCCINATE], the values for the inhibition in vivo at 30 mg/kg in data set [10] and in data set [11] were 41% and 37.4%, respectively.
For `CC1(C)[C@@H](OC(=O)CCC(=O)[O-])CC[C@]2(C)C3=C(CC[C@@H]12)[C@@]1(C)CC[C@@]2(C)CC[C@@](C)(CO)C[C@H]2[C@]1(C)CC3.[K+]`, the ED50 in data set [1] amounted to 50.3 mg/kg.
With `COc1ccc(/C=C/C(=O)Nc2ccccc2C(=O)O)cc1OC` [TRANILAST], the ED50 in data set [1] came out at 152 mg/kg.
Consider `CC1(C)[C@@H](O)CC[C@]2(C)C3=C(CC[C@@H]12)[C@@]1(C)CC[C@@]2(C)CC[C@@](C)(C(=O)O)C[C@H]2[C@]1(C)CC3` [BRYONOLIC ACID], for which the ED50 in [1] was 376 mg/kg. The result in data set [3] was inactive.
Turning to `CC1(C)[C@@H](OC(=O)CCC(=O)[O-])CC[C@]2(C)C3=CC[C@@]4(C)[C@@H]5C[C@](C)(C(=O)[O-])CC[C@]5(C)CC[C@]4(C)C3=CC[C@@H]12.[K+].[K+]`, the ED50 in data set [1] worked out at 92.4 mg/kg.
